# Active and inactive are the calls of the source. No cut-off for these calls is given here.
# Legend:
# [1] = tested on: Trypanosoma brucei; assay: Antitrypanosomal activity against Trypanosoma brucei BSF overexpressing NTR gene assessed as growth inhibition after 3 days by Alamar blue assay; type: functional, organism-based; settings: 72 h
# Summary of the method: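 Bloodstream-form 2T1 parasites overexpressing TbNTR, kept in hygromycin, seeded at 1×10^3 ml⁻¹ in modified Iscove's medium with graded compound. Tetracycline 1 μg ml⁻¹ added for induction where appropriate. 3 days at 37°C, 5% CO2, then Alamar Blue for 16 h; fluorescence at ex 530/em 585 nm. IC50 calculated; means of 4 experiments ± SD.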
# [2] = tested on: Trypanosoma cruzi; assay: Antitrypanosomal activity against Trypanosoma cruzi clone Cl-Brener infected in african green monkey Vero cells assessed as growth inhibition after 3 days by luciferase reporter gene assay; type: functional, organism-based; settings: 72 h
# Summary of the method: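 Vero cells seeded at 1.5×10^4 ml⁻¹, allowed to adhere 6 h, then infected overnight with 10,000 luciferase-expressing Cl-Brener trypomastigotes per well. After two washes to remove free parasites, drug-containing medium was added for 3 days at 37°C, 5% CO2. Cells were lysed and luciferase light output read; IC50 calculated.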
# [3] = tested on: V79; assay: Cytotoxicity against chinese hamster V79 cells after 6 days by Alamar blue assay; type: cell-based; settings: Cricetulus griseus, V79, 144 h
# [4] = tested on: Trypanosoma brucei; assay: Activity of Trypanosoma brucei NTR expressed in Escherichia coli assessed as enzyme-mediated compound reduction by reverse phase HPLC
# Summary of the method: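 Recombinant His-tagged TbNTR purified from E. coli (Ni-NTA). Substrate 100 μM with 200 μM NADH, 3 mM glucose, 1 U glucose dehydrogenase in 50 mM NaH2PO4 pH 7.5 at 37°C; started with 50 μg enzyme. Aliquots at 20–600 s quenched in ice-cold methanol. Substrate loss followed by reversed-phase HPLC (4–56% acetonitrile, 254/340/450 nm), quantified against a nifurtimox standard.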
# [5] = tested on: Vero; assay: Cytotoxicity against african green monkey Vero cells after 6 days by Alamar blue assay; type: cell-based; settings: Chlorocebus sabaeus, 144 h
# Summary of the method: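 Vero cells seeded at 1×10^4 ml⁻¹ in RPMI 1640 with 10% FCS containing graded compound (up to 250 μM). 6 days at 37°C, 5% CO2, then Alamar Blue for 8 h; fluorescence read and IC50 derived.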
SMILES,IC50 [1],IC50 [2],IC50 [3],Activity [4],IC50 [5]
CS(=O)(=O)c1cc([N+](=O)[O-])c(N2CC2)cc1C(N)=O,> 10 µM,> 10 µM,,,
NC(=O)c1cc(N2CC2)c([N+](=O)[O-])cc1[N+](=O)[O-] [TRETAZICAR],,0.57 µM,543 µM,Active,> 250 µM
O=C(NCCN1CCOCC1)c1cc([N+](=O)[O-])cc([N+](=O)[O-])c1N1CC1,> 10 µM,> 10 µM,,,
O=[N+]([O-])c1cc(NCC(O)CO)c(N2CC2)c([N+](=O)[O-])c1 (centres undefined),> 6.4 µM,> 10 µM,,,
COC(=O)CCNC(=O)c1cc(N2CC2)c([N+](=O)[O-])cc1[N+](=O)[O-],1.45 µM,0.69 µM,634 µM,Active,> 250 µM
O=C(NCCN1CCOCC1)c1cc(N2CC2)c([N+](=O)[O-])cc1[N+](=O)[O-],0.89 µM,1.59 µM,624 µM,Active,> 250 µM
NC(=O)c1cc([N+](=O)[O-])cc([N+](=O)[O-])c1N1CC1,> 10 µM,> 10 µM,,,
CS(=O)(=O)c1cc([N+](=O)[O-])c(N2CC2)cc1NCC(O)CO (centres undefined),> 10 µM,> 10 µM,,,
CC1CS(=O)(=O)CCN1/N=C/c1ccc([N+](=O)[O-])o1 (centres undefined) [NIFURTIMOX],,0.24 µM,35 µM,,64.1 µM
NC(=O)c1ccc([N+](=O)[O-])c(N2CC2)c1,> 10 µM,> 10 µM,,,

# Reference: ChEMBL document CHEMBL1649334, “Trypanocidal activity of aziridinyl nitrobenzamide prodrugs” (Antimicrob Agents Chemother, 2010)
